Legend:
[1] = Synergistic cytotoxicity against mouse L5178 cells expressing human ABCB1 assessed as combination index at ED90 using 60:1 test compound to doxorubicin ratio after 48 hrs by MTT-based checkerboard microplate method; type: functional
Method in brief: (§1)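 Checkerboard microplate combinations of compound with doxorubicin at constant molar ratios. 5 × 10^4 cells/well in McCoy's 5A, 48 h at 37°C, 5% CO2. MTT added to 0.5 mg/mL final for 4 h, SDS/HCl overnight, OD read at 540 and 630 nm. Combination indices derived per ratio for 50%, 75% and 90% growth inhibition by median-effect analysis.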

[2] = Synergistic cytotoxicity against mouse L5178 cells expressing human ABCB1 assessed as combination index at ED50 using 30:1 test compound to doxorubicin ratio after 48 hrs by MTT-based checkerboard microplate method; type: functional; method in brief: as §1
[3] = Synergistic cytotoxicity against mouse L5178 cells assessed as combination index at ED50 using 37.5:1 test compound to doxorubicin ratio after 48 hrs by MTT-based checkerboard microplate method; type: functional; method in brief: as §1
[4] = Synergistic cytotoxicity against mouse L5178 cells assessed as combination index at ED90 using 75:1 test compound to doxorubicin ratio after 48 hrs by MTT-based checkerboard microplate method; type: functional; method in brief: as §1
[5] = Synergistic cytotoxicity against mouse L5178 cells assessed as combination index at ED90 using 600:1 test compound to doxorubicin ratio after 48 hrs by MTT-based checkerboard microplate method; type: functional; method in brief: as §1
[6] = Synergistic cytotoxicity against mouse L5178 cells expressing human ABCB1 assessed as combination index at ED50 using 7.5:1 test compound to doxorubicin ratio after 48 hrs by MTT-based checkerboard microplate method; type: functional; method in brief: as §1
[7] = Synergistic cytotoxicity against mouse L5178 cells expressing human ABCB1 assessed as combination index at ED75 using 60:1 test compound to doxorubicin ratio after 48 hrs by MTT-based checkerboard microplate method; type: functional; method in brief: as §1
[8] = system: MCF7; test: Antiproliferative activity against human MCF7 cells after 72 hrs by MTT assay; type: functional, cell-based; conditions: MCF7, 72 h
Method in brief: (§2)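 Cells grown in MEM with 10% FCS, 1% non-essential amino acids and 1% penicillin-streptomycin. Seeded at 5000 cells/well, exposed to 0.1–30.0 µM compound for 72 h. MTT (5 mg/ml solution) was then added for 4 h, formazan dissolved in DMSO, and absorbance read at 545 nm. Cisplatin served as positive control. IC50 came from sigmoidal dose–response fits (log inhibitor vs normalized response, variable slope).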

[9] = Synergistic cytotoxicity against mouse L5178 cells assessed as combination index at ED75 using 150:1 test compound to doxorubicin ratio after 48 hrs by MTT-based checkerboard microplate method; type: functional; method in brief: as §1
[10] = Synergistic cytotoxicity against mouse L5178 cells assessed as combination index at ED90 using 300:1 test compound to doxorubicin ratio after 48 hrs by MTT-based checkerboard microplate method; type: functional; method in brief: as §1
[11] = Synergistic cytotoxicity against mouse L5178 cells expressing human ABCB1 assessed as combination index at ED75 using 15:1 test compound to doxorubicin ratio after 48 hrs by MTT-based checkerboard microplate method; type: functional; method in brief: as §1
[12] = Synergistic cytotoxicity against mouse L5178 cells expressing human ABCB1 assessed as combination index at ED90 using 3.75:1 test compound to doxorubicin ratio after 48 hrs by MTT-based checkerboard microplate method; type: functional; method in brief: as §1
[13] = molecular target: T1, ABCB1 (P-glycoprotein) (Homo sapiens, UniProt P08183); test: Inhibition of human ABCB1 expressed in mouse L5178 cells assessed as increase in rhodamine-123 accumulation at 20 uM after 10 mins by flow cytometric analysis relative to control; type: cell-based; conditions: mouse L5178 cells expressing human ABCB1, probe rhodamine-123
T1 sequence (P08183 whole entry): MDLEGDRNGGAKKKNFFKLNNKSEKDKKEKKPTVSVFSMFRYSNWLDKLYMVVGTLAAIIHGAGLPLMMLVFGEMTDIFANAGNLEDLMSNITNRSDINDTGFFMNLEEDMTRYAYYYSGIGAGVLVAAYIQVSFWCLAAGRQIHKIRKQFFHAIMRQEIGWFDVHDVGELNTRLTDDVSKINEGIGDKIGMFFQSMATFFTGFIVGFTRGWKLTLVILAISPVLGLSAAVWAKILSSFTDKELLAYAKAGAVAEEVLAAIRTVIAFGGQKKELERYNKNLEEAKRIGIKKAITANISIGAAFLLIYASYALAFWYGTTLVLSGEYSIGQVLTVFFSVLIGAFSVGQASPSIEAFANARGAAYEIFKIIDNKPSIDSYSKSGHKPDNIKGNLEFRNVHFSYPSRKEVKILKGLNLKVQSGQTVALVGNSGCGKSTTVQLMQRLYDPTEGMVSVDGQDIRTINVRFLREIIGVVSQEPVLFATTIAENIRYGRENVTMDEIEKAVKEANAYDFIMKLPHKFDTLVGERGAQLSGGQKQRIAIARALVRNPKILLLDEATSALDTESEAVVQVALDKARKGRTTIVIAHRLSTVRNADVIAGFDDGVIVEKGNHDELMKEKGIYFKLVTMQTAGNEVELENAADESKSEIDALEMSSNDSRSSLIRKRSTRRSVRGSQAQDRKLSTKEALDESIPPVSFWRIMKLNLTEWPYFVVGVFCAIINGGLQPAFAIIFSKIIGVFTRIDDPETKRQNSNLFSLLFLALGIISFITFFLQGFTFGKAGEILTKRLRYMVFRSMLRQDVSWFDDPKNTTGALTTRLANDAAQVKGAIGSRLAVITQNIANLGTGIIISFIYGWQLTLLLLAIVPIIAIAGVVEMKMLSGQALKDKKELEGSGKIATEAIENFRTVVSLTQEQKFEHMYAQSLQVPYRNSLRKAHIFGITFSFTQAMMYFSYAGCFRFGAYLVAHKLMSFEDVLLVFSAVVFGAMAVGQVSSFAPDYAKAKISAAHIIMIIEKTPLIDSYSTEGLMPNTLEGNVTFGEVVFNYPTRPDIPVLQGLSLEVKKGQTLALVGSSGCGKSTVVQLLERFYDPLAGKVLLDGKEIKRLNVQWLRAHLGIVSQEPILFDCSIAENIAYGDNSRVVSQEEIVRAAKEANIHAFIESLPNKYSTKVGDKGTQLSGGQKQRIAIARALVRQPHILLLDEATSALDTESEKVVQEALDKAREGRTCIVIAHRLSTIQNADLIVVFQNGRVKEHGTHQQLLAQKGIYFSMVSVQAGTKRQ
Method in brief: (§3)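 Cells at 2 × 10^6/mL were preincubated 10 min with compound. Rhodamine 123 then added to 5.2 µM final, 20 min at 37 °C. Cells washed twice in PBS, resuspended and read by flow cytometry. Percent inhibition was scaled between MDR-cell accumulation (0%) and parental L5178 accumulation (100%). Controls: 100 nM tariquidar (positive) and 2% DMSO (negative).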

[14] = Synergistic cytotoxicity against mouse L5178 cells expressing human ABCB1 assessed as combination index at ED75 using 7.5:1 test compound to doxorubicin ratio after 48 hrs by MTT-based checkerboard microplate method; type: functional; method in brief: as §1
[15] = Synergistic cytotoxicity against mouse L5178 cells expressing human ABCB1 assessed as combination index at ED90 using 15:1 test compound to doxorubicin ratio after 48 hrs by MTT-based checkerboard microplate method; type: functional; method in brief: as §1
[16] = Cytotoxicity against mouse L5178 cells after 48 hrs by MTT assay; type: functional, cell-based; conditions: L5178, 48 h
Method in brief: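 Parental mouse lymphoma L5178 and the MDR line made by pHa MDR1/A retrovirus transfection, selected with 60 µg/L colchicine. Grown in McCoy's 5A with horse serum at 37°C, 5% CO2. 5 x 10^4 cells/well, serial compound dilutions, 48 h. MTT added to 0.5 mg/mL final for 4 h, then 10% SDS in 0.01 M HCl overnight, OD read at 540 and 630 nm. IC50 taken as median cytotoxic activity (Dm) from control lanes of checkerboard plates, n=2.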

[17] = Synergistic cytotoxicity against mouse L5178 cells assessed as combination index at ED75 using 75:1 test compound to doxorubicin ratio after 48 hrs by MTT-based checkerboard microplate method; type: functional; method in brief: as §1
[18] = Synergistic cytotoxicity against mouse L5178 cells expressing human ABCB1 assessed as combination index at ED50 using 60:1 test compound to doxorubicin ratio after 48 hrs by MTT-based checkerboard microplate method; type: functional; method in brief: as §1
[19] = Synergistic cytotoxicity against mouse L5178 cells assessed as combination index at ED50 using 150:1 test compound to doxorubicin ratio after 48 hrs by MTT-based checkerboard microplate method; type: functional; method in brief: as §1
[20] = system: MDA-MB-231; test: Antiproliferative activity against human MDA-MB-231 cells after 72 hrs by MTT assay; type: functional, cell-based; conditions: MDA-MB-231, 72 h; method in brief: as §2
[21] = Synergistic cytotoxicity against mouse L5178 cells assessed as combination index at ED50 using 75:1 test compound to doxorubicin ratio after 48 hrs by MTT-based checkerboard microplate method; type: functional; method in brief: as §1
[22] = molecular target: T1, ABCB1 (P-glycoprotein); test: Inhibition of human ABCB1 expressed in mouse L5178 cells assessed as increase in rhodamine-123 accumulation at 2 uM after 10 mins by flow cytometric analysis relative to control; type: cell-based; conditions: mouse L5178 cells expressing human ABCB1, probe rhodamine-123; method in brief: as §3
[23] = Synergistic cytotoxicity against mouse L5178 cells assessed as combination index at ED75 using 37.5:1 test compound to doxorubicin ratio after 48 hrs by MTT-based checkerboard microplate method; type: functional; method in brief: as §1
[24] = Synergistic cytotoxicity against mouse L5178 cells expressing human ABCB1 assessed as combination index at ED90 using 30:1 test compound to doxorubicin ratio after 48 hrs by MTT-based checkerboard microplate method; type: functional; method in brief: as §1
[25] = Synergistic cytotoxicity against mouse L5178 cells assessed as combination index at ED75 using 300:1 test compound to doxorubicin ratio after 48 hrs by MTT-based checkerboard microplate method; type: functional; method in brief: as §1
[26] = system: SiHa; test: Antiproliferative activity against human SiHa cells after 72 hrs by MTT assay; type: functional, cell-based; method in brief: as §2
[27] = Synergistic cytotoxicity against mouse L5178 cells expressing human ABCB1 assessed as combination index at ED50 using 15:1 test compound to doxorubicin ratio after 48 hrs by MTT-based checkerboard microplate method; type: functional; method in brief: as §1

SMILES | IC50 [8] | inhibition at 10 min, 20 µM [13] | IC50 [20] | inhibition at 10 min, 2 µM [22] | CI [2] | CI [3] | CI [4] | CI [6] | CI [9] | CI [10] | CI [11] | CI [12] | CI [14] | CI [15] | IC50 [16] | CI [17] | CI [19] | CI [21] | CI [23] | CI [24] | other results
C=CCO/N=C1/C=C2C3=CC[C@H]([C@@]4(C)OC(C)(C)O[C@@H]4CCC(C)(C)O)[C@@]3(C)CC[C@@H]2[C@@]2(C)C[C@@H]3OC(C)(C)O[C@@H]3C[C@@H]12 | 24.2 µM | 103% | 29.4 µM | 61.1% | 0.32 | 0.46 | 0.44 | 0.22 | 0.63 | 1.07 | 0.22 | 0.11 | 0.17 | 0.22 | 55.3 µM | 0.5 | 0.24 | 0.58 | 0.47 | 0.34 | CI [1]: 0.39; CI [5]: 1.12; CI [7]: 0.39; CI [18]: 0.41; CI [25]: 0.88; IC50 [26]: > 30 µM; CI [27]: 0.5
CCO/N=C1/C=C2C3=CC[C@H]([C@@]4(C)OC(C)(C)O[C@@H]4CCC(C)(C)O)[C@@]3(C)CC[C@@H]2[C@@]2(C)C[C@@H]3OC(C)(C)O[C@@H]3C[C@@H]12 | 19.6 µM | 108% | 26 µM | 56.4% | 0.22 | 0.72 | 0.52 | 0.21 | 0.48 | 0.74 | 0.18 | 0.1 | 0.14 | 0.18 | 53.2 µM | 0.5 | 0.21 | 0.49 | 0.66 | 0.2 | CI [1]: 0.37; CI [5]: 1; CI [7]: 0.36; CI [18]: 0.36; CI [25]: 0.66; IC50 [26]: > 30 µM; CI [27]: 0.42
CC(C)(O)CC[C@H]1OC(C)(C)O[C@]1(C)[C@H]1CC=C2C3=C/C(=N\OC(C)(C)C)[C@@H]4C[C@H]5OC(C)(C)O[C@H]5C[C@]4(C)[C@H]3CC[C@@]21C | 19.3 µM | 94% | 16.9 µM | 67.5% | 0.36 | 1.16 | 0.83 | 0.27 | 0.85 | 1.02 | 0.27 | 0.24 | 0.24 | 0.28 | 63.8 µM | 1.03 | 0.28 | 1.31 | 0.85 | 0.41 | CI [1]: 0.64; CI [5]: 0.98; CI [7]: 0.57; CI [18]: 0.51; CI [25]: 0.87; IC50 [26]: 14.2 µM; CI [27]: 0.89
CO/N=C1/C=C2C3=CC[C@H]([C@@]4(C)OC(C)(C)O[C@@H]4CCC(C)(C)O)[C@@]3(C)CC[C@@H]2[C@@]2(C)C[C@@H]3OC(C)(C)O[C@@H]3C[C@@H]12 | 18 µM | 106% | 26 µM | 33.4% | 0.21 | 0.77 | 0.39 | 0.17 | 0.67 | 0.87 | 0.17 | 0.14 | 0.16 | 0.16 | 46 µM | 0.5 | 0.18 | 0.69 | 0.47 | 0.24 | CI [1]: 0.36; CI [5]: 1.3; CI [7]: 0.34; CI [18]: 0.33; CI [25]: 0.83; IC50 [26]: > 30 µM; CI [27]: 0.75

Molecules with a lower IC50 [8], results first:

IC50 [8] | inhibition at 10 min, 20 µM [13] | IC50 [20] | inhibition at 10 min, 2 µM [22] | SMILES | CI [2] | CI [3] | CI [4] | CI [6] | CI [9] | CI [10] | CI [11] | CI [12] | CI [14] | CI [15] | IC50 [16] | CI [17] | CI [19] | CI [21] | CI [23] | CI [24] | other results
17.2 µM | 81.8% | 26.9 µM | 24.2% | C=CCO/N=C1/C=C2[C@H](CC[C@]3(C)[C@@H]([C@@]4(C)OC(C)(C)O[C@@H]4CCC(C)(C)O)CC[C@@]23O)[C@@]2(C)C[C@@H]3OC(C)(C)O[C@@H]3C[C@@H]12 | 0.21 | 1.08 | 1.03 | 0.2 | 0.99 | 1.55 | 0.16 | 0.16 | 0.19 | 0.17 | 36.7 µM | 0.83 | 0.17 | 0.7 | 1.11 | 0.25 | CI [1]: 0.35; CI [7]: 0.32; CI [18]: 0.31; CI [25]: 1.18; IC50 [26]: > 30 µM; CI [27]: 0.17
13.1 µM | 75% | 25.1 µM | 19% | CCO/N=C1/C=C2[C@H](CC[C@]3(C)[C@@H]([C@@]4(C)OC(C)(C)O[C@@H]4CCC(C)(C)O)CC[C@@]23O)[C@@]2(C)C[C@@H]3OC(C)(C)O[C@@H]3C[C@@H]12 | 0.23 | 0.63 | 0.58 | 0.19 | 0.67 | 0.98 | 0.17 | 0.13 | 0.16 | 0.19 | 37.3 µM | 0.58 | 0.18 | 0.58 | 0.52 | 0.26 | CI [5]: 0.94; CI [25]: 0.88; IC50 [26]: > 30 µM; CI [27]: 0.62
